Test results from ChEMBL document CHEMBL3112476, “Inhibition of IκB kinase-β and IκB kinase-α by heterocyclic adamantyl arotinoids” (Bioorg Med Chem, 2014).

Biological target: T1, Retinoic acid receptor alpha (Homo sapiens) (UniProt P10276)
T1 sequence (whole entry): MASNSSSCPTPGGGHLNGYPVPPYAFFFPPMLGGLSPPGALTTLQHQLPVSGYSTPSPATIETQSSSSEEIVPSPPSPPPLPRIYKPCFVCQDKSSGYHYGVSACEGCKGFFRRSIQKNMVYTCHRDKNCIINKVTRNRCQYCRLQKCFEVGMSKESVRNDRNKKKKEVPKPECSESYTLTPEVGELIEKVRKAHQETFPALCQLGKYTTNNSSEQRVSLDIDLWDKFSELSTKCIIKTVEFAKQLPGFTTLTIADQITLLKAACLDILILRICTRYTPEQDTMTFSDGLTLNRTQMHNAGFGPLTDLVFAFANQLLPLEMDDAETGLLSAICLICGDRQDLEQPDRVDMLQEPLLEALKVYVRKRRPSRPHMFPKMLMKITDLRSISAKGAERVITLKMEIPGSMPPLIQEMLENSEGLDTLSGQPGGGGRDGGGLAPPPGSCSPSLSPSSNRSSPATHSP
Test: Antagonist activity at Gal4-fused RARalpha (unknown origin) transfected in HEK293 cells assessed as ATRA-induced transcriptional activity at 4 uM by luciferase/beta-galactosidase reporter gene assay relative to ATRA-treated control
Format: cell-based
Design: scale not given: the % may be the effect or the level left
Settings: not given
Method in brief: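 Same Gal4-RARα HEK-293 UAS-luciferase system, stimulated with 0.1 µM atRA alone or with 4 µM compound (40-fold molar excess); 1 µM UVI2024 served as control antagonist. Background-subtracted luciferase was normalized to β-galactosidase and given as percent of atRA-stimulated cells. Data: 2–3 experiments, triplicate.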

Row | Compound | Activity
1 | COc1nc(-c2ccc(C(=O)O)cc2)cnc1-c1ccc(O)c(C23CC4CC(CC(C4)C2)C3)c1 | 95.4%
2 | Cc1cc(O)c(C23CC4CC(CC(C4)C2)C3)cc1-c1ncc(/C=C/C(=O)O)s1 | 87.3%
3 | COCCOCOc1ccc(-c2ncc(-c3ccc(C(=O)O)cc3)nc2OC)cc1C12CC3CC(CC(C3)C1)C2 | 109%
4 | COCCOCOc1cc(C)c(-c2ccc(CC(=O)O)cc2Cl)cc1C12CC3CC(CC(C3)C1)C2 | 74.1%

Further lines, results first:

Row | Activity | Compound
5 | 75.3% | COCCOCOc1cc(C)c(-c2ncc(/C=C/C(=O)O)s2)cc1C12CC3CC(CC(C3)C1)C2
6 | 66.2% | O=C(O)c1ccc(-c2cnc(-c3ccc(O)c(C45CC6CC(CC(C6)C4)C5)c3)s2)cc1
7 | 93.2% | COc1nc(/C=C/C(=O)O)cnc1-c1ccc(O)c(C23CC4CC(CC(C4)C2)C3)c1
8 | 61.6% | COCCOCOc1cc(C)c(-c2ncc(-c3ccc(C(=O)O)cc3)s2)cc1C12CC3CC(CC(C3)C1)C2
9 | 67.1% | Cc1cc(O)c(C23CC4CC(CC(C4)C2)C3)cc1-c1ccc(/C=C/C(=O)O)cc1Cl
10 | 70% | CC(=O)NCCCOc1cc(/C=C/C(=O)O)ccc1-c1cc(C23CC4CC(CC(C4)C2)C3)c(O)cc1C

Test system: Jurkat
Test: Induction of apoptosis in human Jurkat cells assessed as activation of DEVDase at 5 uM after 4 hrs by fluorometric assay relative to control
Format: functional
Settings: not given
Method in brief: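 Jurkat cells (20,000/well, 0.5% FBS RPMI) were treated 4 h with 5 µM compound and lysed 15 min in PIPES pH 7 buffer with NP-40, cytochalasin B and protease inhibitors. An equal volume of 2× caspase buffer containing 100 µM Ac-DEVD-AFC was added. AFC fluorescence (ex 390/em 510 nm) was read every 2 min for 1 h at 37 °C; the linear slope was taken as activity, expressed as fold over DMSO control. Data: 2 experiments, triplicate.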

Row | Compound | fold change (FC)
11 | COCCOCOc1cc(C)c(-c2ncc(/C=C/C(=O)O)s2)cc1C12CC3CC(CC(C3)C1)C2 | 1.6
12 | COc1nc(-c2ccc(C(=O)O)cc2)cnc1-c1ccc(O)c(C23CC4CC(CC(C4)C2)C3)c1 | 42.6
13 | Cc1cc(O)c(C23CC4CC(CC(C4)C2)C3)cc1-c1ncc(/C=C/C(=O)O)s1 | 1.5
14 | O=C(O)c1ccc(-c2cnc(-c3ccc(O)c(C45CC6CC(CC(C6)C4)C5)c3)s2)cc1 | 81.4
15 | COc1nc(/C=C/C(=O)O)cnc1-c1ccc(O)c(C23CC4CC(CC(C4)C2)C3)c1 | 3.1
16 | COCCOCOc1cc(C)c(-c2ncc(-c3ccc(C(=O)O)cc3)s2)cc1C12CC3CC(CC(C3)C1)C2 | 4.9
17 | COCCOCOc1ccc(-c2ncc(-c3ccc(C(=O)O)cc3)nc2OC)cc1C12CC3CC(CC(C3)C1)C2 | 2.5
18 | Cc1cc(O)c(C23CC4CC(CC(C4)C2)C3)cc1-c1ccc(/C=C/C(=O)O)cc1Cl | 0.8
19 | COCCOCOc1cc(C)c(-c2ccc(CC(=O)O)cc2Cl)cc1C12CC3CC(CC(C3)C1)C2 | 2.6
20 | CC(=O)NCCCOc1cc(/C=C/C(=O)O)ccc1-c1cc(C23CC4CC(CC(C4)C2)C3)c(O)cc1C | 6.3

Biological target: T2, Inhibitor of nuclear factor kappa-B kinase subunit beta (Homo sapiens) (UniProt O14920)
T2 sequence (whole entry): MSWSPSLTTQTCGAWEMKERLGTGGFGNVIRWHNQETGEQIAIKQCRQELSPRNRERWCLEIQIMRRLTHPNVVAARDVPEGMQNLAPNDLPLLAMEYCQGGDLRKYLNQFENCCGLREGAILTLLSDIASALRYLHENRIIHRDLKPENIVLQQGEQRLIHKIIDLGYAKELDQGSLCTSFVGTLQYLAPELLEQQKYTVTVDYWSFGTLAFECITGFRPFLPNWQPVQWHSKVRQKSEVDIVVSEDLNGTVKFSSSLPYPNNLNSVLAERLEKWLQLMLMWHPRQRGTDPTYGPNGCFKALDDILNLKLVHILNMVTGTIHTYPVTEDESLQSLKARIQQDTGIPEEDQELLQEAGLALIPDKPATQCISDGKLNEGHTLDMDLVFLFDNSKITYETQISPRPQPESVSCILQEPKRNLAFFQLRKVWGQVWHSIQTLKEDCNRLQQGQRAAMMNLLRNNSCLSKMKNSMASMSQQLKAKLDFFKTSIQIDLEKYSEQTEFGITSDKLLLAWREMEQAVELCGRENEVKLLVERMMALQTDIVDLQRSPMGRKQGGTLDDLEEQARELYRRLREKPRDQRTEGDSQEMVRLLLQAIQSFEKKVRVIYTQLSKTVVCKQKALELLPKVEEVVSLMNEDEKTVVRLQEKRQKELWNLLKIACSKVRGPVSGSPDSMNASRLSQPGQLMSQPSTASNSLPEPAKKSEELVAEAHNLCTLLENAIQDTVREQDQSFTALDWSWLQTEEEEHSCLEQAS
Test: Inhibition of recombinant IKKbeta (unknown origin) using ulight-IkappaomegaBalpha as substrate at 20 uM after 1 hr by LANCE ultra TR-FRET assay relative to control
Settings: not given

Row | Compound | inhibition
21 | COc1nc(-c2ccc(C(=O)O)cc2)cnc1-c1ccc(O)c(C23CC4CC(CC(C4)C2)C3)c1 | 83.9%
22 | Cc1cc(O)c(C23CC4CC(CC(C4)C2)C3)cc1-c1ncc(/C=C/C(=O)O)s1 | 26.2%
23 | COCCOCOc1ccc(-c2ncc(-c3ccc(C(=O)O)cc3)nc2OC)cc1C12CC3CC(CC(C3)C1)C2 | 25.4%
24 | COCCOCOc1cc(C)c(-c2ccc(CC(=O)O)cc2Cl)cc1C12CC3CC(CC(C3)C1)C2 | 39.8%

Further lines, results first:

Row | inhibition | Compound
25 | 12.2% | COCCOCOc1cc(C)c(-c2ncc(/C=C/C(=O)O)s2)cc1C12CC3CC(CC(C3)C1)C2
26 | 94.1% | O=C(O)c1ccc(-c2cnc(-c3ccc(O)c(C45CC6CC(CC(C6)C4)C5)c3)s2)cc1
27 | 8.2% | COc1nc(/C=C/C(=O)O)cnc1-c1ccc(O)c(C23CC4CC(CC(C4)C2)C3)c1
28 | 87.7% | COCCOCOc1cc(C)c(-c2ncc(-c3ccc(C(=O)O)cc3)s2)cc1C12CC3CC(CC(C3)C1)C2
29 | 4.9% | Cc1cc(O)c(C23CC4CC(CC(C4)C2)C3)cc1-c1ccc(/C=C/C(=O)O)cc1Cl
30 | 0% | CC(=O)NCCCOc1cc(/C=C/C(=O)O)ccc1-c1cc(C23CC4CC(CC(C4)C2)C3)c(O)cc1C

Biological target: T3, Inhibitor of nuclear factor kappa-B kinase subunit epsilon (Homo sapiens) (UniProt Q14164)
T3 sequence (whole entry): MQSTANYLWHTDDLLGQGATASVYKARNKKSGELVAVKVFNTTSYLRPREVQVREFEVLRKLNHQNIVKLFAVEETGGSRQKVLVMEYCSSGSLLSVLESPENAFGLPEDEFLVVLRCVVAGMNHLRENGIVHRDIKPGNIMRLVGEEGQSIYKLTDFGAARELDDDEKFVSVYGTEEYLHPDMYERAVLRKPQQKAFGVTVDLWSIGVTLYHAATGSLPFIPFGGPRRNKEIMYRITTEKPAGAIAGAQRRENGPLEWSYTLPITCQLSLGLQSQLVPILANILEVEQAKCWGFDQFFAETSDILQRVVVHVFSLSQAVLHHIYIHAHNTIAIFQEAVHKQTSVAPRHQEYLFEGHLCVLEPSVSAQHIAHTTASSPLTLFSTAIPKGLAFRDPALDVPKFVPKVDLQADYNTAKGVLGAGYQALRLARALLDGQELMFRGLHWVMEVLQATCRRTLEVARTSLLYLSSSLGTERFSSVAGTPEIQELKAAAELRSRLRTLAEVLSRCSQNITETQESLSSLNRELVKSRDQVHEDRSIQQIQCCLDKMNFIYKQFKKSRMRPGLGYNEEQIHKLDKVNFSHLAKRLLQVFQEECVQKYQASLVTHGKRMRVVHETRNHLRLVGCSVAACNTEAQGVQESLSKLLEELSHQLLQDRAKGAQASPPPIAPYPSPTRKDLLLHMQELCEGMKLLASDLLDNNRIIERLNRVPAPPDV
Test: Inhibition of recombinant IKKepsilon (unknown origin) using ulight-rpS6 as substrate at 20 uM after 2 hrs by LANCE ultra TR-FRET assay relative to control
Settings: not given

Row | Compound | inhibition
31 | COc1nc(-c2ccc(C(=O)O)cc2)cnc1-c1ccc(O)c(C23CC4CC(CC(C4)C2)C3)c1 | 26.1%
32 | Cc1cc(O)c(C23CC4CC(CC(C4)C2)C3)cc1-c1ncc(/C=C/C(=O)O)s1 | 0%
33 | COCCOCOc1ccc(-c2ncc(-c3ccc(C(=O)O)cc3)nc2OC)cc1C12CC3CC(CC(C3)C1)C2 | 18.8%
34 | COCCOCOc1cc(C)c(-c2ccc(CC(=O)O)cc2Cl)cc1C12CC3CC(CC(C3)C1)C2 | 0%

The remaining lines, values ahead:

Row | inhibition | Compound
35 | 11.1% | COCCOCOc1cc(C)c(-c2ncc(/C=C/C(=O)O)s2)cc1C12CC3CC(CC(C3)C1)C2
36 | 11.6% | O=C(O)c1ccc(-c2cnc(-c3ccc(O)c(C45CC6CC(CC(C6)C4)C5)c3)s2)cc1
37 | 7.8% | COc1nc(/C=C/C(=O)O)cnc1-c1ccc(O)c(C23CC4CC(CC(C4)C2)C3)c1
38 | 17% | COCCOCOc1cc(C)c(-c2ncc(-c3ccc(C(=O)O)cc3)s2)cc1C12CC3CC(CC(C3)C1)C2
39 | 11.9% | Cc1cc(O)c(C23CC4CC(CC(C4)C2)C3)cc1-c1ccc(/C=C/C(=O)O)cc1Cl
40 | 5.2% | CC(=O)NCCCOc1cc(/C=C/C(=O)O)ccc1-c1cc(C23CC4CC(CC(C4)C2)C3)c(O)cc1C

Test system: not listed separately
Test: Cytotoxicity against human Jurkat T cells assessed as cell viability at 4 uM after 24 hrs by CellTiter-Glo assay relative to control
Format: functional
Settings: read-out: Activity
Method in brief: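 Jurkat cells in 0.5% FBS RPMI were exposed to 4 µM compound or 0.1% DMSO for 24 h. Viability was read as ATP by CellTiter-Glo luminescence and expressed as percent of solvent control; below 60% counted as cell killing. Data: three experiments, triplicate.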

Row | Compound | viability at 4 µM
41 | COCCOCOc1cc(C)c(-c2ncc(/C=C/C(=O)O)s2)cc1C12CC3CC(CC(C3)C1)C2 | 96.1%
42 | COc1nc(-c2ccc(C(=O)O)cc2)cnc1-c1ccc(O)c(C23CC4CC(CC(C4)C2)C3)c1 | 14.9%
43 | Cc1cc(O)c(C23CC4CC(CC(C4)C2)C3)cc1-c1ncc(/C=C/C(=O)O)s1 | 92.3%
44 | O=C(O)c1ccc(-c2cnc(-c3ccc(O)c(C45CC6CC(CC(C6)C4)C5)c3)s2)cc1 | 6%
45 | COc1nc(/C=C/C(=O)O)cnc1-c1ccc(O)c(C23CC4CC(CC(C4)C2)C3)c1 | 60.9%
46 | COCCOCOc1cc(C)c(-c2ncc(-c3ccc(C(=O)O)cc3)s2)cc1C12CC3CC(CC(C3)C1)C2 | 59.5%
47 | COCCOCOc1ccc(-c2ncc(-c3ccc(C(=O)O)cc3)nc2OC)cc1C12CC3CC(CC(C3)C1)C2 | 91.4%
48 | Cc1cc(O)c(C23CC4CC(CC(C4)C2)C3)cc1-c1ccc(/C=C/C(=O)O)cc1Cl | 34.1%
49 | COCCOCOc1cc(C)c(-c2ccc(CC(=O)O)cc2Cl)cc1C12CC3CC(CC(C3)C1)C2 | 86.8%
50 | CC(=O)NCCCOc1cc(/C=C/C(=O)O)ccc1-c1cc(C23CC4CC(CC(C4)C2)C3)c(O)cc1C | 28%
